This passage reports EC50 and Activity results from ChEMBL document CHEMBL4196177, “Synthesis, Evaluation, and Structure-Activity Relationship Study of Lanosterol Derivatives To Reverse Mutant-Crystallin-Induced Protein Aggregation” (J Med Chem, 2018).

Numbering of substitutions follows the chain as printed. The source made the active and inactive calls. No cut-off for these calls is given here.

Assay [1] deals with T1, Alpha-crystallin B chain (Homo sapiens, UniProt P02511, R120G). Kind of assay: Inhibition of alpha-crystallin B R120G mutant (unknown origin)-induced intracellular protein aggregation expressed in human HeLa cells or HLE-B3 cells incubated for 6 to 8 hrs by fluorescence microscopy relative to untreated control. The assay is classed as cell-based.
For assay [2], the system named is T2, Alpha-crystallin A chain (Homo sapiens), P02489 [R116C].
T2 sequence (whole entry): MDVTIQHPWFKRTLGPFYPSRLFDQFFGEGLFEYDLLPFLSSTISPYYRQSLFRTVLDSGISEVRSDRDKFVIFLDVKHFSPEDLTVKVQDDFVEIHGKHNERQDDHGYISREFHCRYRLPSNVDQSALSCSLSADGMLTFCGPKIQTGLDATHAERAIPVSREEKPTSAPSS
Kind of assay: Induction of redissolving of aggregated alpha-crystallin A R116C mutant (unknown origin) at 200 uM incubated for 24 hrs by ThT-fluorescence based assay. Put shortly:
(§1)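 Purified mutant crystallin proteins, pre-formed into amyloid-like fibrils, were treated with compounds delivered in liposomes, with a liposome-only vehicle control. Redissolution was read as thioflavin T (ThT) fluorescence, n = 3.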

Assay [3] deals with T3, Alpha-crystallin B chain (Homo sapiens), P02511 [R120G].
T3 sequence (whole entry): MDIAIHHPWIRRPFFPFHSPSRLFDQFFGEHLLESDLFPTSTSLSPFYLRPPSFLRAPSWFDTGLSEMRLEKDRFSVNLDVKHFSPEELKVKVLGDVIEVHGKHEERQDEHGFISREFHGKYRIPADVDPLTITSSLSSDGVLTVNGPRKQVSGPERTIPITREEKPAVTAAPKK
Put plainly: Induction of redissolving of aggregated alpha-crystallin B R120G mutant (unknown origin) at 200 uM incubated for 24 hrs by ThT-fluorescence based assay. Put shortly:
as §1

Assay [4] has as its system T4, Beta-crystallin B2 (Homo sapiens), P43320 [R188H].
T4 sequence (whole entry): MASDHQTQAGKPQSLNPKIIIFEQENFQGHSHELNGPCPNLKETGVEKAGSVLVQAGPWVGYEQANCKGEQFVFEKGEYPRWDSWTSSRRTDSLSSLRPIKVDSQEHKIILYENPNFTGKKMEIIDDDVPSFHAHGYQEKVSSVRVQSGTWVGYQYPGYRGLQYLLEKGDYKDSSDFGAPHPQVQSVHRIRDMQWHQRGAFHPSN
Kind of assay: Induction of redissolving of aggregated beta-crystallin B2 R188H mutant (unknown origin) at 200 uM incubated for 24 hrs by ThT-fluorescence based assay. Summed up: as §1

Assay [5] concerns T5, Alpha-crystallin A chain (Homo sapiens), P02489 [R116H].
T5 sequence (whole entry): T2 sequence (whole entry) with C116H
Kind of assay: Induction of redissolving of aggregated alpha-crystallin A R116H mutant (unknown origin) at 200 uM incubated for 24 hrs by transmission-electron-microscopy. Put shortly:
(§2)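 Pre-formed amyloid-like fibrils of mutant crystallin proteins were treated with compounds in liposomes or with a liposome vehicle. Fibrillar structures were then examined by negative-stain transmission electron microscopy.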

Assay [6] has as its system T3, Alpha-crystallin B chain (Homo sapiens), P02511 [R120G]. Put plainly: Induction of redissolving of aggregated alpha-crystallin B R120G mutant (unknown origin) at 200 uM incubated for 24 hrs by transmission-electron-microscopy. Summed up: as §2
Assay [7] relates to T6, Gamma-crystallin C (Homo sapiens), P07315 [G129C].
T6 sequence (whole entry): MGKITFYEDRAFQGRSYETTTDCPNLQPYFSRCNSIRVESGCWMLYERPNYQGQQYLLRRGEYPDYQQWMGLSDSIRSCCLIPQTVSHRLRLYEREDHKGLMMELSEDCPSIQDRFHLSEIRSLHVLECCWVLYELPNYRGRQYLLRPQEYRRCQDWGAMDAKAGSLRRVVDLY
Put plainly: Induction of redissolving of aggregated gamma-crystallin C G129C mutant (unknown origin) at 200 uM incubated for 24 hrs by transmission-electron-microscopy. Summed up:
as §2

For assay [8], the system named is T7, Gamma-crystallin D (Homo sapiens), P07320 [W43R].
T7 sequence (whole entry): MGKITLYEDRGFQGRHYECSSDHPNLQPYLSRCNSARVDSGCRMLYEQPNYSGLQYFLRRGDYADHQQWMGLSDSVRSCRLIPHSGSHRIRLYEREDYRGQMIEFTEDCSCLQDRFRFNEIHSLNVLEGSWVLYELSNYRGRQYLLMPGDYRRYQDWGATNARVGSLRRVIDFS
Put plainly: Induction of redissolving of aggregated gamma-crystallin D W43R mutant (unknown origin) at 200 uM incubated for 24 hrs by transmission-electron-microscopy. Summed up:
as §2

The subject of assay [9] is T4, Beta-crystallin B2 (Homo sapiens), P43320 [R188H]. Put plainly: Induction of redissolving of aggregated beta-crystallin B2 R188H mutant (unknown origin) at 200 uM incubated for 24 hrs by transmission-electron-microscopy. Put shortly:
as §2

The target in another assay is Alpha-crystallin A chain (Homo sapiens, UniProt P02489, Y118D). Kind of assay: Induction of redissolving of aggregated alpha-crystallin A Y118D mutant (unknown origin) incubated for 24 hrs by ThT-fluorescence based assay. Put shortly: (§3)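 Dose–response EC50 for redissolving pre-formed amyloid-like fibrils of αA Y118D or αB R120G crystallin. Compounds were delivered in liposomes and the read-out was thioflavin T fluorescence.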
Chain of Alpha-crystallin A chain (P02489 whole entry Y118D): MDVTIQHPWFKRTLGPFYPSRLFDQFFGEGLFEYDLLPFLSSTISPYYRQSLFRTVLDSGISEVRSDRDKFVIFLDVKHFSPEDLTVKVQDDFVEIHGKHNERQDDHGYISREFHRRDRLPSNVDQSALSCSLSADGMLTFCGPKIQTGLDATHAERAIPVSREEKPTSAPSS

For assay [10], the target named is T1, Alpha-crystallin B chain. Put plainly: Induction of redissolving of aggregated alpha-crystallin B R120G mutant (unknown origin) incubated for 24 hrs by ThT-fluorescence based assay. Summed up: as §3

As for `C[C@H](CCCC(C)(C)O)[C@H]1CC[C@@]2(C)[C@@]34CC[C@H]5C(C)(C)/C(=N/O)CC[C@]5(C)[C@]3(CC[C@]12C)O4`, the half-maximal effective concentration (EC50) (in general, the midpoint of the concentration-response curve) on Alpha-crystallin B chain [1] is on record as “Not Active”. The outcome in assay [2], in assay [3], in assay [4], in [5], in assay [6] and in assay [7] was inactive. Besides, the result in [8] and in assay [9] was inactive.
With `C[C@H](CCCC(C)(C)O)[C@H]1CC[C@@]2(C)C3=C(CC[C@]12C)[C@@]1(C)CC[C@H](O)C(C)(C)[C@@H]1CC3`, the result in [2], in assay [3], in assay [4], in [5], in assay [6] and in assay [7] was Active. Moreover, the outcome in [8] and in assay [9] was Active. Moreover, the values for the EC50 on Alpha-crystallin A chain and at Alpha-crystallin B chain [10] were 0.0356 µM and 3.12 µM, respectively.
